Test results reported in ChEMBL document CHEMBL1156837, “Synthesis and the biological evaluation of arylnaphthalene lignans as anti-hepatitis B virus agents” (Bioorg Med Chem, 2010).
The source made the active and inactive calls. No cut-off for these calls is given here.

How the values were obtained:
[1] = Cytotoxicity against human HepA2 cells after 48 hrs by MTT assay; format: cell-based
Outline: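 HepA2 cells seeded in 96-well plates in DMEM and treated with various concentrations of compound for 2 days; cell number measured by MTT; CC50 taken as concentration giving cell growth at 50% of untreated cells.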

Hepatitis B virus [2] = assay: Antiviral activity against Hepatitis B virus in human HepA2 cells assessed as reduction of HBsAg secretion after 48 hrs by enzyme immunoassay; format: functional, organism-based
Outline: (§1)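 HepA2 cells (HepG2 carrying tandem-repeat full-length HBV DNA) seeded at 8 × 10⁴ cells/well in DMEM with 10% fetal calf serum, attached overnight, washed twice with PBS pH 7.0, then exposed to various concentrations in serum-free DMEM for 48 h. Secreted HBsAg and HBeAg in medium measured by enzyme immunoassay; EC50 as concentration giving 50% of untreated level; mean ± SD, n = 3.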

Hepatitis B virus [3] = assay: Antiviral activity against Hepatitis B virus ayw in human M33 cells containing Lamivudine resistant HBV genome with DNA polymerase L515M/M539V mutation genome cells assessed as reduction of viral DNA level after 6 days by RT-PCR; format: functional, organism-based
Outline: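 M33 cells (HepG2 carrying HBV with the L515M/M539V polymerase double mutation) were maintained in DMEM with 10% FCS at 37 °C under 5% CO₂. Cells were seeded at 5 × 10⁶ per 100 mm dish and treated with graded drug concentrations in serum-free DMEM. Viral DNA was extracted from the medium and quantified by real-time PCR against an HBV plasmid standard curve (10³–10⁷ copies), reported as mean, SD, n = 3.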

Hepatitis B virus [4] = assay: Suppression of large viral surface antigen promoter activity of Hepatitis B virus in human HepA2 cells at 3 uM by luciferase reporter gene assay; format: functional, organism-based
Outline: (§2)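 HepA2 cells transfected by lipofectamine 2000 with HBV S1P, S2P, core, X or enhancer I/X promoter–luciferase constructs plus β-gal vector, then held in serum-free DMEM with compound (0.9 or 3.0 µM) for 48 h. Lysate luciferase normalized to protein (Bradford) and β-gal, untreated set to one; mean ± SEM, at least three independent experiments.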

Hepatitis B virus [5] = assay: Antiviral activity against Hepatitis B virus ayw in human 1.3ES2 cells stably transfected with 1.3 fold wild type HBV ayw strain genome cells assessed as reduction of major HbsAg mRNA level after 2 days by Northern blot; format: functional, organism-based
Outline: (§3)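 1.3ES2 cells (HepG2 with 1.3 copies of HBV genome integrated) grown in DMEM with 10% fetal calf serum to confluence in 100 mm dishes, then switched to serum-free DMEM with compound (0, 1.5, 3.0, 9.0 µM) for 48 h. Total RNA Northern-hybridized with HBV DNA probe; 3.5-kb and 2.4/2.1-kb transcripts read, GAPDH mRNA as internal marker; representative of three independent experiments.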

Hepatitis B virus [6] = assay: Suppression of viral X protein promoter activity of Hepatitis B virus in human HepA2 cells at 3 uM by luciferase reporter gene assay; format: functional, organism-based; outline: as §2
Hepatitis B virus [7] = assay: Suppression of viral core protein promoter activity of Hepatitis B virus in human HepA2 cells at 3 uM by luciferase reporter gene assay; format: functional, organism-based; outline: as §2
Hepatitis B virus [8] = assay: Suppression of enhancer 1 promoter activity of Hepatitis B virus in human HepA2 cells at 3 uM by luciferase reporter gene assay; format: functional, organism-based; outline: as §2
Hepatitis B virus [9] = assay: Suppression of major viral surface promoter activity of Hepatitis B virus in human HepA2 cells at 3 uM by luciferase reporter gene assay; format: functional, organism-based; outline: as §2
Hepatitis B virus [10] = assay: Antiviral activity against Hepatitis B virus ayw in human 1.3ES2 cells stably transfected with 1.3 fold wild type HBV ayw strain genome cells assessed as reduction of viral pregenomic RNA level after 2 days by Northern blot; format: functional, organism-based; outline: as §3
Hepatitis B virus [11] = assay: Antiviral activity against Hepatitis B virus ayw in human 1.3ES2 cells stably transfected with 1.3 fold wild type HBV ayw strain genome cells assessed as reduction of viral DNA level after 6 days by RT-PCR; format: functional, organism-based
Hepatitis B virus [12] = assay: Antiviral activity against Hepatitis B virus ayw in human 1.3ES2 cells stably transfected with 1.3 fold wild type HBV ayw strain genome cells assessed as reduction of large HbsAg mRNA level after 2 days by Northern blot; format: functional, organism-based; outline: as §3
[13] = Cytotoxicity against human HepA2 cells assessed as effect on cell proliferation after 48 hrs by WST1 dye reduction assay; format: cell-based; details: hepa2, 48 h
Outline: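 HepA2 cells treated alongside the antigen assay in serum-free DMEM for 48 h after PBS wash; WST-1 added for 0.5 h and formazan formation used to estimate viable cells per well; mean ± SD, n = 3.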

Hepatitis B virus [14] = assay: Antiviral activity against Hepatitis B virus in human HepA2 cells assessed as reduction of HBsAg secretion after 48 hrs by ELISA; format: functional, organism-based; details: HepA2, 48 h; outline: as §1
Hepatitis B virus [15] = assay: Antiviral activity against Hepatitis B virus ayw in human 1.3ES2 cells stably transfected with 1.3 fold wild type HBV ayw strain genome cells assessed as reduction of viral core protein level after 2 days by Western blot; format: functional, organism-based
Outline: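 1.3ES2 cells in 100 mm dishes treated with compound (0, 1.5, 3.0, 9.0 µM) in serum-free DMEM for 48 h; total cell lysates resolved by SDS-PAGE and immunoblotted with mouse anti-HBV core antibody.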

Hepatitis B virus [16] = assay: Antiviral activity against Hepatitis B virus ayw in human 1.3ES2 cells stably transfected with 1.3 fold wild type HBV ayw strain genome cells assessed as reduction of HbeAg mRNA level after 2 days by Northern blot; format: functional, organism-based; outline: as §3
Hepatitis B virus [17] = assay: Antiviral activity against Hepatitis B virus in human HepA2 cells assessed as reduction of HBeAg secretion after 48 hrs by ELISA; format: functional, organism-based; details: HepA2, 48 h; outline: as §1
[18] = Hepatitis B virus, HepA2, 48 h, read-out: EC50

Row | SMILES | CC50 at 48 h [1] [µM] | EC50 (Hepatitis B virus [2]; [18]) [µM] | further results
1 | CC(=O)OCc1cc2ccc3c(c2c(-c2ccc4c(c2)OCO4)c1CO)OCO3 | > 12.5 | 0.42 | 
2 | O=C1OC(=O)c2c1cc1ccc3c(c1c2-c1ccc(OC(F)(F)F)cc1)OCO3 |  |  | EC50 (Hepatitis B virus [2]; hepa2): Not Active
3 | COc1ccc(-c2c3c(cc4ccc5c(c24)OCO5)COC3=O)cc1OCc1ccccc1 | > 12.5 | > 12.5 | 
4 | COc1ccc(-c2c3c(cc4ccc5c(c24)OCO5)C(=O)OC3=O)cc1OCc1ccccc1 | > 12.5 | > 12.5 | 
5 | COC(=O)c1c(C(=O)OC)c(-c2ccc3c(c2)OCO3)c2c3c(ccc2c1OC)OCO3 | 8.93 | > 12.5 | 
6 | N#Cc1cc2c(c3c(-c4cc5c(cc4Br)OCO5)c4c(cc13)C(=O)OC4)OCO2 | > 12.5 | > 12.5 | 
7 | O=C1OCc2c1cc1ccc3c(c1c2-c1ccc2c(c1)OCO2)OCO3 [HELIOXANTHIN] | 11.3 | 0.16 | 
8 | CCOC(=O)c1cc2ccc3c(c2c(-c2ccc4c(c2)OCO4)c1C(=O)OCC)OCO3 | > 12.5 | > 12.5 | 
9 | COc1ccc(-c2c3c(cc4ccc5c(c24)OCO5)C(=O)OC3)cc1OCc1ccccc1 | > 12.5 | > 12.5 | 
10 | O=C(O)c1cc2ccc3c(c2c(-c2ccc4c(c2)OCO4)c1CO)OCO3 | > 12.5 | 0.89 | 
11 | OCc1cc2ccc3c(c2c(-c2ccc4c(c2)OCO4)c1CO)OCO3 | > 12.5 | 1.41 | 
12 | O=C1OCc2c1cc1c(Br)cc3c(c1c2-c1cc2c(cc1Br)OCO2)OCO3 | > 12.5 | > 12.5 | 
13 | O=C1OC(=O)c2c1cc1ccc3c(c1c2-c1ccc2c(c1)OCO2)OCO3 | 11.8 | > 12.5 | 
14 | O=C1OCc2c1cc1ccc3c(c1c2-c1ccc(OC(F)(F)F)cc1)OCO3 | > 12.5 | > 12.5 | 
15 | COc1cc(-c2c3c(cc4ccc5c(c24)OCO5)C(=O)OC3)ccc1O | > 12.5 | 1.89 | 
16 | COc1ccc(-c2c3c(cc4ccc5c(c24)OCO5)C(=O)OC3)cc1OC | 5.86 | 7.64 | 
17 | CC(=O)OCc1cc2ccc3c(c2c(-c2ccc4c(c2)OCO4)c1C=O)OCO3 | 4.69 | > 12.5 | 
18 | O=C1OCc2c1cc1ccc3c(c1c2-c1ccc(OCc2ccccc2)c(OCc2ccccc2)c1)OCO3 | > 12.5 | > 12.5 | 
19 | O=C1c2cc3ccc4c(c3c(-c3ccc5c(c3)OCO5)c2C(=O)N1CCO)OCO4 | > 12.5 | > 12.5 | 
20 | O=C1OCc2c1cc1ccc3c(c1c2-c1ccc(O)c(O)c1)OCO3 | 7.01 | 3.06 | 

Row | SMILES | CC50 at 48 h [1] [µM] | EC50 (Hepatitis B virus [2]; [18]) [µM] | further results
21 | O=C1C=Cc2cc3c(c(-c4ccc5c(c4)OCO5)c2C1=O)COC3=O | 7.49 | > 12.5 | 
22 | COC(=O)c1c(C(=O)O)c(OC)c2ccc3c(c2c1-c1ccc2c(c1)OCO2)OCO3 | 7.87 | > 12.5 | 
23 | O=C1OCc2cc3ccc4c(c3c(-c3ccc5c(c3)OCO5)c21)OCO4 | > 12.5 | 2.18 | 
24 | O=C1OC(=O)c2c1cc1ccc3c(c1c2-c1ccc(OCc2ccccc2)c(OCc2ccccc2)c1)OCO3 | > 12.5 | > 12.5 | 
25 | O=C1OCc2c1cc1c(Br)cc3c(c1c2-c1ccc2c(c1)OCO2)OCO3 | 6.33 | > 12.5 | 
26 | COc1cc(-c2c3c(cc4ccc5c(c24)OCO5)C(=O)OC3=O)ccc1OCc1ccccc1 | 11.7 | > 12.5 | 
27 | COc1ccc(-c2c3c(cc4ccc5c(c24)OCO5)C(=O)OC3=O)cc1OC |  |  | EC50 (Hepatitis B virus [2]; hepa2): Not Active
28 | O=Cc1cc2ccc3c(c2c(-c2ccc4c(c2)OCO4)c1C=O)OCO3 | 5.31 | 2.39 | 
29 | CC(=O)OCCN1C(=O)c2cc3ccc4c(c3c(-c3ccc5c(c3)OCO5)c2C1=O)OCO4 | > 12.5 | > 12.5 | inhibition (Hepatitis B virus [3]): inactive; inhibition (Hepatitis B virus [4]): inactive; inhibition (Hepatitis B virus [5]): inactive; inhibition (Hepatitis B virus [6]): inactive; inhibition (Hepatitis B virus [7]): inactive; inhibition (Hepatitis B virus [8]): inactive; inhibition (Hepatitis B virus [9]): inactive; inhibition (Hepatitis B virus [10]): inactive; inhibition (Hepatitis B virus [11]): inactive
30 | COC(=O)c1c(C(=O)OC)c(-c2ccc3c(c2)OCO3)c2c3c(ccc2c1O)OCO3 | 7.04 | > 12.5 | 
31 | COC(=O)c1c(C(=O)O)c(O)c2ccc3c(c2c1-c1ccc2c(c1)OCO2)OCO3 | 7.01 | > 12.5 | 
32 | Nc1ccn([C@@H]2CS[C@H](CO)O2)c(=O)n1 |  |  | inhibition (Hepatitis B virus [3]): inactive; inhibition (Hepatitis B virus [11]): Active
33 | COc1cc(-c2c3c(cc4ccc5c(c24)OCO5)C(=O)OC3)ccc1OCc1ccccc1 | > 12.5 | > 12.5 | 
34 | CC(=O)OCc1cc2ccc3c(c2c(-c2ccc4c(c2)OCO4)c1COC(C)=O)OCO3 | 6.91 | 1.22 | 
35 | COc1cc(-c2c3c(cc4ccc5c(c24)OCO5)COC3=O)ccc1OCc1ccccc1 |  |  | EC50 (Hepatitis B virus [2]; hepa2): Not Active
36 | O=C1OCc2cc3ccc4c(c3c(-c3ccc(OCc5ccccc5)c(OCc5ccccc5)c3)c21)OCO4 | > 12.5 | > 12.5 | 
37 | COc1ccc(-c2c3c(cc4ccc5c(c24)OCO5)C(=O)OC3)cc1O | 10.1 | 0.14 | inhibition (Hepatitis B virus [3]): Dose-dependent effect; inhibition (Hepatitis B virus [4]): Active; inhibition (Hepatitis B virus [12]): Dose-dependent effect; Activity [13]: Non-toxic; EC50 (Hepatitis B virus [14]): 60 nM; inhibition (Hepatitis B virus [15]): Dose-dependent effect; inhibition (Hepatitis B virus [6]): inactive; inhibition (Hepatitis B virus [7]): Active; inhibition (Hepatitis B virus [8]): Active; inhibition (Hepatitis B virus [9]): Active; inhibition (Hepatitis B virus [16]): Dose-dependent effect; EC50 (Hepatitis B virus [17]): 140 nM; inhibition (Hepatitis B virus [11]): Dose-dependent effect
38 | N#Cc1cc2c(c3c(-c4ccc5c(c4)OCO5)c4c(cc13)C(=O)OC4)OCO2 | > 12.5 | > 12.5 | 
39 | BrCc1cc2ccc3c(c2c(-c2ccc4c(c2)OCO4)c1CBr)OCO3 |  |  | EC50 (Hepatitis B virus [2]; hepa2): Not Active
